Converted amounts (≈) assume the structure as drawn.

A short description of series [1]: Water solubility study of CDF and CDF-β-cyclodextrin complexes. To be noted: distilled water, ambient temperature, shaken 2 h, UV 365 nm. It is filed as physicochemical. The method in brief: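 The complex was made by kneading the components at 2:1 molar ratio in alcohol/water for 1 h. It was dried at 45°C for 24 h, powdered and sieved (#80). Excess test compound or complex was dispersed in 25 ml distilled water and shaken 2 h at ambient temperature to equilibrium. Solutions were passed through a 0.22-μm filter and diluted with methanol. Absorbance was read at 365 nm.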

Series [2] concerns pancreatic cancer cells BxPC-3. Briefly: MTT cell growth assay, BxPC-3. To be noted: BxPC-3 cells, 72 h treatment. It is filed as cell-based. The method in brief:
(§1)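 Cells grown at 37°C under humidified 5% CO2. BxPC-3 and MDA-MB-231 were in DMEM with 10% FBS, and PC3 was in RPMI with 10% FBS. Lines were STR-authenticated. Cells were seeded in 96-well plates and dosed 24 h after seeding. After 72 h, MTT 0.5 mg/ml was added for 2 h at 37°C. Medium was replaced with DMSO for 30 min at room temperature before reading absorbance. Eight replicate wells per treatment; each experiment run at least three times.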
In general terms: Tetrazolium assays rely on reduction of a dye to a coloured formazan, in cell work by metabolically active cells.

For series [3] the following is noted: pancreas of mice; cited from earlier work.
A short description of series [4]: Pharmacokinetics and tissue distribution. It is filed as in vivo. The settings on record: mice, single i.v. dose CDF 5.0 mg/mice, at 2 h. The procedure, abridged: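 Female ICR-SCID mice, 8–10 weeks old, were starved overnight. Each received a single i.v. dose: test compound 5.0 mg/mouse, or its β-cyclodextrin 1:2 complex at 12.5 mg/mouse (5.0 mg equivalent). Vehicle was 1:1 ethanol/polysorbate 80 diluted tenfold with 5% glucose. About 200 μL blood was taken by cardiac puncture for serum. Pancreas was PBS-washed, blotted and weighed. Samples were stored at −80°C and quantified by validated LC-MS/MS.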

Series [5] deals with prostate cancer cells PC3. As to the kind of experiment: MTT cell growth assay, PC3. It is filed as cell-based. The settings on record: 72 h treatment. The procedure, abridged: as §1
Series [6] has as its system breast cancer cells MDA-MB-231. Briefly: MTT cell growth assay, MDA-MB-231. It is filed as cell-based. To be noted: MDA-MB-231 cells, 72 h treatment. The procedure, abridged:
as §1

Series [7] can be described thus: Phase solubility analysis. It is filed as physicochemical. To be noted: in presence of β-cyclodextrin 0-20 mM, water, 30 ± 2°C, 72 h.

The term IC50 denotes the concentration needed to halve the response being measured. In series [1], `COc1cc(/C=C/C(=O)C(=Cc2ccc(F)c(F)c2)C(=O)/C=C/c2ccc(O)c(OC)c2)ccc1O` [CDF, 3,4-difluorobenzo curcumin] had a water solubility of 14 µg/mL (≈ 28.4 µM). The IC50 in series [2] stood at 350 nM; in series [5], 260 nM; in series [6], 325 nM. The “levels in pancreas relative to curcumin” value in series [3] is listed as 10 times. The concentration in pancreas in series [4] was ~ 300 ng/g. In addition, the concentration in serum in series [4] is given as ~ 6 ng/ml. The “phase solubility diagram type” value in series [7] is “AN type”.

(Values after article PMC3868989 (Pharmaceutical research, 2012).)
